Measured values from different studies.
Lines come from different studies, so protocols differ.
Organism: Pseudomonas aeruginosa
Effect on: microbial growth

With CN(C)[C@@H]1C(O)=C(C(N)=O)C(=O)[C@@]2(O)C(O)=C3C(=O)c4c(O)cncc4C[C@H]3C[C@@H]12.Cl.Cl the MIC was 8 µg/mL (broth dilution; ATCC27853).
C[C@H]1COc2c(N3CCN(C)CC3)c(F)cc3c(=O)c(C(=O)O)cn1c23 gave an MIC of 4 µg/mL (agar dilution; PAO1).
CN(C)[C@@H]1C(O)=C(C(N)=O)C(=O)[C@@]2(O)C(O)=C3C(=O)c4c(O)c(NC(=O)CNC(C)(C)C)nc(Cl)c4C[C@H]3C[C@@H]12.Cl.Cl.Cl has an MIC of greater than 32 µg/mL (broth dilution; ATCC27853).
CC(C)Oc1c(NC(=O)c2ccc(NC(=O)[C@H](CC(N)=O)NC(=O)c3ccc(NC(=O)c4ccc(C(F)(F)F)cc4)cc3)cc2)ccc(C(=O)Nc2ccc(C(=O)O)cc2)c1O gave an MIC of greater than 64 µg/mL (PA14).
With CCn1cc(C(=O)O)c(=O)c2cc(F)c(N3CCNCC3)cc21 the MIC was greater than 5 µg/mL (broth dilution; ATCC10145; 18 h).
With CCCCCCC#Cc1cncc(-c2nnc(SCc3ccc(C#N)cc3)n2C)c1 the MIC was no less than 20 µg/mL.
The MIC of COc1c(C)c(OC(C)=O)c(C)c(OC(C)=O)c1C(=O)/C=C/c1ccccc1 is reported as 5000 µg/mL (broth dilution; ATCC27853).
With Fc1ccccc1NCc1ccc(Oc2ccccn2)cc1 the MIC was greater than 25 µg/mL.
For CC1=NN(CNc2ccccc2[N+](=O)[O-])C(=O)C1=NNn1c(-c2ccccc2)nc2ccccc2c1=O, the MIC was 50.4 µM (broth dilution; 24 h).
With COc1c(C)c(OS(=O)(=O)c2ccc3ccccc3c2)c(C)c(OS(=O)(=O)c2ccc3ccccc3c2)c1C(=O)/C=C/c1ccccc1 the MIC was 5000 µg/mL (broth dilution; ATCC27853).
The MIC of CC1=NN(CNC(=O)c2ccccc2)C(=O)C1=NNn1c(-c2ccccc2)nc2ccccc2c1=O is reported as 51.9 µM (broth dilution; 24 h).
CC(C)(C)OCC1NC(=O)C(C(=O)NC(C(=O)NC2C(=O)N3C2SC(C)(C)C3C(=O)O)c2ccccc2)=C1O (stereo not shown) has an MIC of 12.5 µg/mL.
With O=c1[nH]cc(F)c(=O)[nH]1 the MIC was 4 µg/mL (broth dilution; 24 h).
CCCCCCC/C=C/C(=O)N1C(=O)/C(=C(/C)O)C(=O)C1CCCCN (stereo not shown) has an MIC of greater than 200 µg/mL (PA01).
The MIC of Brc1ccc(NCc2ccc(Oc3ccccn3)cc2)cc1 is reported as greater than 25 µg/mL.
With O=c1cc(-c2ccccc2)oc2cc(O)c(O)c(O)c12 the MIC was 256 µg/mL (broth dilution; PAO1).
CC(C)Oc1c(NC(=O)c2ccc(NC(=O)[C@H](CC(N)=O)NC(=O)c3ccc(CNC(=O)c4ccc(C#N)cc4)cc3)cc2)ccc(C(=O)Nc2ccc(C(=O)O)cc2)c1O gave an MIC of greater than 64 µg/mL (PA14).
The MIC of Cc1nc(Cl)c2c(c1O)C(=O)C1=C(O)[C@]3(O)C(=O)C(C(N)=O)=C(O)[C@@H](N(C)C)[C@@H]3C[C@@H]1C2.Cl is reported as greater than 32 µg/mL (broth dilution; ATCC27853).
For CC(C)Oc1c(NC(=O)c2ccc(NC(=O)[C@H](CC(N)=O)NC(=O)c3ccc(NC(=O)c4ccccc4[N+](=O)[O-])cc3)cc2)ccc(C(=O)Nc2ccc(C(=O)O)cc2)c1O, the MIC was greater than 64 µg/mL (PA14).
With CN(C)[C@@H]1C(O)=C(C(N)=O)C(=O)[C@@]2(O)C(O)=C3C(=O)c4c(cc5ccc(-c6cccnc6)cc5c4O)C[C@H]3C[C@@H]12 the MIC was 32 µg/mL (broth dilution; ATCC27853).
Cc1ccc2nc(-c3ccc(Cl)cc3)n(Cc3ccccc3Cl)c2c1 has an MIC of 512 µg/mL (broth dilution; ATCC27853).
For Cc1cc(C(=O)Nc2ccc(C(=O)N[C@@H](CC(N)=O)C(=O)Nc3ccc(C(=O)Nc4ccc(C(=O)Nc5ccc(C(=O)O)cc5)c(O)c4OC(C)C)cc3)cc2)ccc1C#N, the MIC was 4 µg/mL (PA14).
NC1CCCCc2c1[nH]c1ccc(Br)cc21 (stereo not shown) gave an MIC of 128 µg/mL (broth dilution; PAO1; 18 h).
The MIC of COc1c(C(=O)Nc2ccc(C(=O)O)cc2)ccc2nc(-c3cc(NC(=O)C(CC(N)=O)NC(=O)c4ccc(NC(=O)c5ccc(C#N)cc5)cc4)cn3C)[nH]c12 (stereo not shown) is reported as greater than 64 µg/mL (PA14).
The MIC of NC[C@H]1O[C@H](O[C@H]2[C@H](O)[C@@H](O[C@H]3O[C@H](CO)[C@@H](O)[C@H](N)[C@H]3O)[C@H](N)C[C@@H]2N)[C@H](N)C[C@@H]1O is reported as 26.7 µM (broth dilution; CMCC10104).
With CN(C)C1CN(Cc2ccc3cc4c(c(O)c3c2)C(=O)C2=C(O)[C@]3(O)C(=O)C(C(N)=O)=C(O)[C@@H](N(C)C)[C@@H]3C[C@@H]2C4)C1 the MIC was 32 µg/mL (broth dilution; ATCC27853).
For CC(C)(C)Oc1ccc(CC2NC(=O)C(C(=O)NC(C(=O)NC3C(=O)N4C3SC(C)(C)C4C(=O)O)c3ccccc3)=C2O)cc1 (stereo not shown), the MIC was 12.5 µg/mL.
For O=C(O)c1cn(C2CC2)c2cc(N3CCNCC3)c(F)cc2c1=O, the MIC was 16 µg/mL (broth dilution; ATCC27853).
The MIC of N=C(N)NN=Cc1ccc(OC/C=C\COc2ccc(C=NNC(=N)N)cc2)cc1 is reported as no more than 51 µg/mL (PA14; 16 h).
CC(C)CCNc1nc(Cl)c2c(c1O)C(=O)C1=C(O)[C@]3(O)C(=O)C(C(N)=O)=C(O)[C@@H](N(C)C)[C@@H]3C[C@@H]1C2.Cl.Cl.Cl has an MIC of greater than 32 µg/mL (broth dilution; ATCC27853).
For C/C(O)=C1\C(=O)C(CC(C)C)N(C(=O)C=Cc2ccccc2)C1=O (stereo not shown), the MIC was greater than 200 µg/mL (PA01).
For O=c1cc(-c2ccc(O)cc2)oc2cc(O)cc(O)c12, the MIC was 128 µg/mL (broth dilution; PAO1).
With CC(C)Oc1c(NC(=O)c2ccc(NC(=O)[C@H](CC(N)=O)NC(=O)c3ccc(NC(=O)C(C)Oc4ccc(C#N)cc4)cc3)cc2)ccc(C(=O)Nc2ccc(C(=O)O)cc2)c1O (stereo partly shown) the MIC was greater than 64 µg/mL (PA14).
CCCCCC(=O)Oc1c(C)c(O)c(C(=O)/C=C/c2ccccc2)c(OC)c1C has an MIC of 5000 µg/mL (broth dilution; ATCC27853).
With CC(C)Oc1c(NC(=O)c2ccc(NC(=O)[C@H](CC(N)=O)NC(=O)c3ccc(NC(=O)C(C)Sc4ccc(C#N)cc4)cc3)cc2)ccc(C(=O)Nc2ccc(C(=O)O)cc2)c1O (stereo partly shown) the MIC was greater than 64 µg/mL (PA14).
With Cc1ccc(C)n1-c1ccc(-c2nnco2)cc1 the MIC was 4 µg/mL (broth dilution; ATCC10145; 18 h).
O=C(Cc1ccc(O)c(O)c1)NCCCCCCCC[P+](c1ccccc1)(c1ccccc1)c1ccccc1.[Br-] gave an MIC of greater than 32 µg/mL (broth dilution; ATCC27853; 18 h).
